Results from different studies.
Compare with care: the assays were run in different laboratories.
Target: Casein kinase I isoform alpha (CSNK1A1, Homo sapiens, UniProt P48729)

C[S+]([O-])c1ccc(-c2nc(-c3ccncc3)c(-c3ccc(F)cc3)[nH]2)cc1 (stereo not drawn)
remaining signal (cell-free assay; 0.5 µM): 63.9%

c1ccc(CNc2nc(N3CCOc4ccccc43)nc3c2CCCC3)cc1
inhibition (target engagement in cells; inhibitor; chemoproteomics; 20 mM): -1.4%

CCN1CCN(Cc2ccc(NC(=O)c3ccc(C)c(Oc4ccnc5[nH]ccc45)c3)cc2C(F)(F)F)CC1
inhibition (target engagement in cells; inhibitor; chemoproteomics; A-375; 5 µM): -60.9%

O=C(O)[C@@H]1[C@@H](Cn2nnc3ccccc3c2=O)CC[C@H]1C(=O)c1ccc(OCCC2CCOCC2)cc1
remaining binding (cell-free assay; competition with immobilised ligand; 1 µM): 97%

CC(C)(C)c1nc(-c2cccc(NS(=O)(=O)c3c(F)cccc3F)c2F)c(-c2ccnc(N)n2)s1
remaining activity (enzyme activity; inhibitor; radiometric; 1 µM): 94%

CN(CCCC(F)(F)F)c1nccc(-c2cnn3ncccc23)n1
remaining binding (binding; 1 µM): 86%

Nc1c(C(=O)NCc2ccc(C(=O)NCCCC3CCCCC3)cc2)cnn1-c1ccccc1
remaining binding (cell-free assay; competition with immobilised ligand; 0.1 µM): 100%

Cc1sc(C(=O)NC2COC2)cc1-n1cc(NC(=O)Nc2c(F)cccc2Cl)cn1
remaining activity (enzyme activity; inhibitor; 10 µM): 81.1%

O=C1Cc2c([nH]c3ccc(Br)cc23)-c2ccccc2N1
remaining signal (cell-free assay; 0.5 µM): 95.1%

COc1cccc2c(NCc3ccccc3)nc(-n3c(N)nc4ccccc43)nc12
inhibition (target engagement in cells; inhibitor; chemoproteomics; 20 mM): 4.9%

N#CCCc1ccc2c(c1)-c1[nH]c3ccc([N+](=O)[O-])cc3c1CC(=O)N2
remaining signal (cell-free assay; 0.5 µM): 95.1%

COc1cc2ncnc(Nc3ccc(Oc4ccccc4)cc3C)c2cc1OC
inhibition (enzyme activity; inhibitor; 1 µM): 3%

O=Nc1c(-c2c(O)[nH]c3cc(Br)ccc23)[nH]c2ccccc12
activity vs control (enzyme activity; inhibitor; 0.5 µM): 95.1%

CNc1cccc2cc(C(=O)Nc3ccc(C(=O)O)cc3)c(=O)[nH]c12
inhibition (enzyme activity; inhibitor; 10 µM): 3.5%

CCc1ccccc1C(=O)Nc1n[nH]c2c(C)c(F)c(C3C(C#N)=C(C)N(C)C(C)=C3C#N)cc12
remaining binding (cell-free assay; competition with immobilised ligand; 1 µM): 96%

O=C(Nc1cnn(-c2csc(C(=O)NC3COC3)c2)c1)Nc1ccccc1Cl
remaining activity (enzyme activity; inhibitor; 5 µM): 98.5%

CN(c1ccnc(CNc2nc(Nc3ccc4c(c3)CC(=O)N4)ncc2C(F)(F)F)n1)S(C)(=O)=O
remaining binding (cell-free assay; competition with immobilised ligand; 1 µM): 81%

CN(C)C1CCN(CC#Cc2nn(C3CCCC3)c3nc(NCc4ccccc4)ncc23)C1 (stereo not drawn)
inhibition (enzyme activity; inhibitor; FRET; 0.1 µM): 2%

CN(C)C(=O)Cn1cc(-c2nc(C3(c4ccc(-c5cnc(N)nc5)cc4)CC3)no2)cn1
remaining binding (cell-free assay; competition with immobilised ligand; 1 µM): 62%

COc1cc2ncnc(Nc3ccc(F)c(Cl)c3)c2cc1OCCCN1CCOCC1
remaining signal (cell-free assay; 0.5 µM): 98.6%

CN(C)C(=O)Cn1cc(-c2nc([C@@](C)(c3ccc(-c4cnc(N)nc4)cc3)C3CC3)no2)cn1
remaining binding (cell-free assay; competition with immobilised ligand; 1 µM): 100%

CCN1CCN(Cc2ccc(NC(=O)c3ccc(C)c(/C=C/c4cnc5[nH]ccc5c4OC)c3)cc2C(F)(F)F)CC1
inhibition (target engagement in cells; inhibitor; chemoproteomics; A-375; 0.5 µM): -75.1%

O=C1Nc2ccc(Cl)cc2C1=Cc1cc(Cl)c(O)c(Cl)c1
remaining signal (cell-free assay; 0.5 µM): 92.6%

CCC(=O)N[C@H]1CC[C@@H](C(=O)N(C)c2ccc(-c3nc4ccccc4o3)cc2)C1
remaining binding (cell-free assay; competition with immobilised ligand; 1 µM): 82%
